Data as given in ChEMBL document CHEMBL1140171, “Synthesis and utilization of chiral alpha-methylated alpha-amino acids with a carboxyalkyl side chain in the design of novel Grb2-SH2 peptide inhibitors free of phosphotyrosine” (J Med Chem, 2008).
Starred links: 1 amine or outer side, 2 acyl side, 3 side chain; linkers in the order of their positions; H or OH if unused. Positions of bridges follow the written chain, without caps; N, C: chain ends. Non-standard residues stand in square brackets, D forms with d. Residues, ends and D or L forms follow the SMILES beside them. *: point of attachment. Cys(CH2CO)(S-oxide,Ss) = O=C([C@H](C[S@+]([O-])CC(=O)[*:3])N[*:1])[*:2]; X1 = O=C(O)CCc1cc(C[C@H](N[*:1])C(=O)[*:2])ccc1O; Tyr(3-NH2) = Nc1cc(C[C@H](N)C(=O)O)ccc1O; X2 = C[C@](CCCC(=O)O)(N[*:1])C(=O)[*:2]; Gla = N[C@@H](CC(C(=O)O)C(=O)O)C(=O)O; Fmoc = O=C(OCC1c2ccccc2-c2ccccc21)*; αMehGlu = C[C@](N)(CCCC(=O)O)C(=O)O; αMeE = C[C@](N)(CCC(=O)O)C(=O)O; Aad = N[C@@H](CCCC(=O)O)C(=O)O; αMeD = C[C@](N)(CC(=O)O)C(=O)O; Ac6c = NC1(C(=O)O)CCCCC1; Ava = NCCCCC(=O)O

Tests used:
[1] = molecular target: Growth factor receptor-bound protein 2 (Homo sapiens, UniProt P62993); assay: Binding affinity to recombinant Grb2 SH2 domain by surface plasmon resonance analysis
How it was run: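 Competition SPR: inhibitor mixed with recombinant Grb2 SH2 protein, with equilibrium binding measured to immobilized biotinyl-DDPS-pY-VNVQ (SHC pTyr317 phosphopeptide) on a streptavidin SA chip. Run in pH 7.4 PBS with 0.01% P-20 surfactant. IC50 is the concentration giving half-maximal competition, as the mean of at least two independent experiments with standard deviation.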

[2] = tested on: MDA-MB-453; assay: Antiproliferative activity against human MDA-MB-453 cells expressing erbB-2 after 4 days by WST-8 assay; type: functional, cell-based; conditions: MDA-MB-453, 96 h
How it was run: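 MDA-MB-453 cells (erbB-2 overexpressing) seeded at (3-4) × 10^3 cells/well with a range of inhibitor concentrations, incubated 4 days. WST-8 added to 10% final, 2-3 h at 37 °C, absorbance read at 450 nm. IC50 is the concentration giving 50% growth inhibition, taken against untreated DMSO-control absorbance.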

Growth factor receptor-bound protein 2, sequence (P62993 whole entry, the tested form may be a part): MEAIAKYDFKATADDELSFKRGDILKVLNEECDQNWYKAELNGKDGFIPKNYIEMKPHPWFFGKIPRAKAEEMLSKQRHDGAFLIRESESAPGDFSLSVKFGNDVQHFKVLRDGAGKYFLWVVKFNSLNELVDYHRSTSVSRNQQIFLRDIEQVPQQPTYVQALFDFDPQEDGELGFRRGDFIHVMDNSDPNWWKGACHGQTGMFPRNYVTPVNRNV

Compound	IC50 [1]	IC50 [2]
CC(C)C[C@@H]1NC(=O)[C@H](CCCC(=O)O)NC(=O)C[S@@+]([O-])C[C@@H](C(N)=O)NC(=O)CCCCNC(=O)[C@H](CC(N)=O)NC(=O)[C@](C)(CCC(=O)O)NC(=O)[C@H](Cc2ccc(O)cc2)NC1=O	18 µM	
CC(C)C[C@@H]1NC(=O)[C@H](CCCC(=O)O)NC(=O)C[S@@+]([O-])C[C@@H](C(N)=O)NC(=O)CCCCNC(=O)[C@H](CC(N)=O)NC(=O)[C@@](C)(CCC(=O)O)NC(=O)[C@H](Cc2ccc(O)cc2)NC1=O	30.5 µM	
C[C@@](CCC(=O)O)(NC(=O)[C@H](Cc1ccc(O)c(CCC(=O)O)c1)NC(=O)OCC1c2ccccc2-c2ccccc21)C(=O)N[C@@H](CC(N)=O)C(N)=O	168 µM	
CC(C)C[C@@H]1NC(=O)[C@H](CCCC(=O)O)NC(=O)CSC[C@@H](C(N)=O)NC(=O)CCCCNC(=O)[C@H](CC(N)=O)NC(=O)[C@@](C)(CCC(=O)O)NC(=O)[C@H](Cc2ccc(O)cc2)NC1=O	60.5 µM	
C[C@@](CCC(=O)O)(NC(=O)[C@@H](N)Cc1ccc(O)c(CCO)c1)C(=O)N[C@@H](CC(N)=O)C(N)=O	290 µM	
CC(C)C[C@@H]1NC(=O)[C@H](CCCC(=O)O)NC(=O)CSC[C@@H](C(N)=O)NC(=O)CCCCNC(=O)[C@H](CC(N)=O)NC(=O)[C@](C)(CCC(=O)O)NC(=O)[C@H](Cc2ccc(O)cc2)NC1=O	70 µM	
CC(C)C[C@H](NC(=O)[C@H](CCCC(=O)O)NC(=O)OCC1c2ccccc2-c2ccccc21)C(=O)N[C@@H](Cc1ccc(O)c(N)c1)C(=O)NC1(C(=O)N[C@@H](CC(N)=O)C(N)=O)CCCCC1 (Fmoc-[Aad]L[Tyr(3-NH2)][Ac6c]N-NH2)	5.8 µM	
CC(C)C[C@H](NC(=O)[C@H](CCCC(=O)O)NC(=O)OCC1c2ccccc2-c2ccccc21)C(=O)N[C@@H](Cc1ccc(O)c(CCC(=O)O)c1)C(=O)N[C@@](C)(CCC(=O)O)C(=O)N[C@@H](CC(N)=O)C(N)=O (Fmoc-[Aad]L[X1][αMeE]N-NH2)	5.6 µM	14 µM
CC(C)C[C@H](NC(=O)[C@H](CC(C(=O)O)C(=O)O)NC(=O)OCC1c2ccccc2-c2ccccc21)C(=O)N[C@@H](Cc1ccc(O)c(N)c1)C(=O)NC1(C(=O)N[C@@H](CC(N)=O)C(N)=O)CCCCC1 (Fmoc-[Gla]L[Tyr(3-NH2)][Ac6c]N-NH2)	2.5 µM	52 µM
CC(C)C[C@H](NC(=O)[C@H](CC(C(=O)O)C(=O)O)NC(=O)OCC1c2ccccc2-c2ccccc21)C(=O)N[C@@H](Cc1ccc(O)c(N)c1)C(=O)N[C@@](C)(CCC(=O)O)C(=O)N[C@@H](CC(N)=O)C(N)=O (Fmoc-[Gla]L[Tyr(3-NH2)][αMeE]N-NH2)	4.4 µM	55 µM
CC(C)C[C@H](NC(=O)[C@@](C)(CCCC(=O)O)NC(=O)OCC1c2ccccc2-c2ccccc21)C(=O)N[C@@H](Cc1ccc(O)cc1)C(=O)NC1(C(=O)N[C@@H](CC(N)=O)C(N)=O)CCCCC1 (Fmoc-[X2]LY[Ac6c]N-NH2)	> 1000 µM	
CC(C)C[C@H](NC(=O)[C@@](C)(CCCC(=O)O)NC(=O)OCC1c2ccccc2-c2ccccc21)C(=O)N[C@@H](Cc1ccc(O)c(N)c1)C(=O)NC1(C(=O)N[C@@H](CC(N)=O)C(N)=O)CCCCC1 (Fmoc-[X2]L[Tyr(3-NH2)][Ac6c]N-NH2)	700 µM	
CC(C)C[C@H](NC(=O)[C@](C)(CCCC(=O)O)NC(=O)OCC1c2ccccc2-c2ccccc21)C(=O)N[C@@H](Cc1ccc(O)cc1)C(=O)NC1(C(=O)N[C@@H](CC(N)=O)C(N)=O)CCCCC1 (Fmoc-[αMehGlu]LY[Ac6c]N-NH2)	118 µM	
CC(C)C[C@H](NC(=O)[C@](C)(CCCC(=O)O)NC(=O)OCC1c2ccccc2-c2ccccc21)C(=O)N[C@@H](Cc1ccc(O)c(N)c1)C(=O)NC1(C(=O)N[C@@H](CC(N)=O)C(N)=O)CCCCC1 (Fmoc-[αMehGlu]L[Tyr(3-NH2)][Ac6c]N-NH2)	3.9 µM	29 µM
CC(C)C[C@H](NC(=O)[C@@H](N)CC(C(=O)O)C(=O)O)C(=O)N[C@@H](Cc1ccc(O)c(N)c1)C(=O)N[C@@](C)(CCC(=O)O)C(=O)N[C@@H](CC(N)=O)C(N)=O (H-[Gla]L[Tyr(3-NH2)][αMeE]N-NH2)	19 µM	
CC(C)C[C@@H]1NC(=O)[C@H](CCCC(=O)O)NC(=O)C[S@@+]([O-])C[C@@H](C(N)=O)NC(=O)CCCCNC(=O)[C@H](CC(N)=O)NC(=O)C2(CCCCC2)NC(=O)[C@H](Cc2ccc(O)cc2)NC1=O ([Aad]LY[Ac6c]N[Ava][Cys(CH2CO)(S-oxide,Ss)]-NH2; lactam N-7)	77 µM	
CC(C)C[C@@H]1NC(=O)[C@H](CCCC(=O)O)NC(=O)C[S@@+]([O-])C[C@@H](C(N)=O)NC(=O)CCCCNC(=O)[C@H](CC(N)=O)NC(=O)[C@](C)(CC(=O)O)NC(=O)[C@H](Cc2ccc(O)cc2)NC1=O ([Aad]LY[αMeD]N[Ava][Cys(CH2CO)(S-oxide,Ss)]-NH2; lactam N-7)	30.5 µM	
CC(C)C[C@@H]1NC(=O)[C@H](CCCC(=O)O)NC(=O)C[S@@+]([O-])C[C@@H](C(N)=O)NC(=O)CCCCNC(=O)[C@H](CC(N)=O)NC(=O)[C@](C)(CCCC(=O)O)NC(=O)[C@H](Cc2ccc(O)cc2)NC1=O ([Aad]LY[αMehGlu]N[Ava][Cys(CH2CO)(S-oxide,Ss)]-NH2; lactam N-7)	17 µM	
CC(C)C[C@@H]1NC(=O)[C@H](CCCC(=O)O)NC(=O)C[S@@+]([O-])C[C@@H](C(N)=O)NC(=O)CCCCNC(=O)[C@H](CC(N)=O)NC(=O)[C@](C)(CCC(=O)O)NC(=O)[C@H](Cc2ccc(O)c(N)c2)NC1=O ([Aad]L[Tyr(3-NH2)][αMeE]N[Ava][Cys(CH2CO)(S-oxide,Ss)]-NH2; lactam N-7)	8.1 µM	
CC(C)C[C@@H]1NC(=O)[C@H](CC(C(=O)O)C(=O)O)NC(=O)C[S@@+]([O-])C[C@@H](C(N)=O)NC(=O)CCCCNC(=O)[C@H](CC(N)=O)NC(=O)[C@](C)(CCCC(=O)O)NC(=O)[C@H](Cc2ccc(O)c(N)c2)NC1=O ([Gla]L[Tyr(3-NH2)][αMehGlu]N[Ava][Cys(CH2CO)(S-oxide,Ss)]-NH2; lactam N-7)	1.15 µM	12 µM
CC(C)C[C@@H]1NC(=O)[C@H](CCCC(=O)O)NC(=O)CSC[C@@H](C(N)=O)NC(=O)CCCCNC(=O)[C@H](CC(N)=O)NC(=O)[C@](C)(CC(=O)O)NC(=O)[C@H](Cc2ccc(O)cc2)NC1=O ({CH2CO}-[Aad]LY[αMeD]N[Ava]C-NH2; thioether N-7)	108 µM	
CC(C)C[C@@H]1NC(=O)[C@H](CCCC(=O)O)NC(=O)CSC[C@@H](C(N)=O)NC(=O)CCCCNC(=O)[C@H](CC(N)=O)NC(=O)[C@](C)(CCCC(=O)O)NC(=O)[C@H](Cc2ccc(O)cc2)NC1=O ({CH2CO}-[Aad]LY[αMehGlu]N[Ava]C-NH2; thioether N-7)	60.7 µM	
CC(C)C[C@@H]1NC(=O)[C@H](CCCC(=O)O)NC(=O)CSC[C@@H](C(N)=O)NC(=O)CCCCNC(=O)[C@H](CC(N)=O)NC(=O)[C@](C)(CCC(=O)O)NC(=O)[C@H](Cc2ccc(O)c(N)c2)NC1=O ({CH2CO}-[Aad]L[Tyr(3-NH2)][αMeE]N[Ava]C-NH2; thioether N-7)	17 µM	
CC(C)C[C@@H]1NC(=O)[C@H](CC(C(=O)O)C(=O)O)NC(=O)CSC[C@@H](C(N)=O)NC(=O)CCCCNC(=O)[C@H](CC(N)=O)NC(=O)[C@](C)(CCCC(=O)O)NC(=O)[C@H](Cc2ccc(O)c(N)c2)NC1=O ({CH2CO}-[Gla]L[Tyr(3-NH2)][αMehGlu]N[Ava]C-NH2; thioether N-7)	9.5 µM	
